Assay results published in ChEMBL document CHEMBL1148638, “Aminopyridine-based c-Jun N-terminal kinase inhibitors with cellular activity and minimal cross-kinase activity” (J Med Chem, 2006).

How the values were obtained:
[1] = target: Mitogen-activated protein kinase 9 (Homo sapiens, UniProt P45984); test: Inhibition of JNK2-mediated ATF2 phosphorylation
[2] = target: Mitogen-activated protein kinase 8 (Homo sapiens, UniProt P45983); test: Inhibition of JNK1-mediated ATF2 phosphorylation
[3] = target: c-Jun N-terminal kinase, JNK (Homo sapiens, UniProt P45983+P53779+P45984); test: Inhibition of cJun phosphorylation in HepG2 cell line
[4] = Plasma clearance in iv dosed Sprague-Dawley rat; assay type: ADME, organism-based
[5] = Cmax in po dosed Sprague-Dawley rat; assay type: ADME, organism-based; design: route oral; settings: in vivo
Outline: (§1)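 Sprague-Dawley rats were dosed orally. Oral half-life is reported in hours and Cmax as the maximum plasma concentration in µM. AUC is total oral exposure from t = 0 to t = ∞, in µg·h/mL.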

[6] = Volume of distribution in iv dosed Sprague-Dawley rat; assay type: ADME, organism-based; settings: in vivo, read-out: Vdss
[7] = target: T1, Serine/threonine-protein kinase Sgk1 (Homo sapiens, UniProt O00141); test: Inhibition of SGK
T1 sequence (O00141 whole entry): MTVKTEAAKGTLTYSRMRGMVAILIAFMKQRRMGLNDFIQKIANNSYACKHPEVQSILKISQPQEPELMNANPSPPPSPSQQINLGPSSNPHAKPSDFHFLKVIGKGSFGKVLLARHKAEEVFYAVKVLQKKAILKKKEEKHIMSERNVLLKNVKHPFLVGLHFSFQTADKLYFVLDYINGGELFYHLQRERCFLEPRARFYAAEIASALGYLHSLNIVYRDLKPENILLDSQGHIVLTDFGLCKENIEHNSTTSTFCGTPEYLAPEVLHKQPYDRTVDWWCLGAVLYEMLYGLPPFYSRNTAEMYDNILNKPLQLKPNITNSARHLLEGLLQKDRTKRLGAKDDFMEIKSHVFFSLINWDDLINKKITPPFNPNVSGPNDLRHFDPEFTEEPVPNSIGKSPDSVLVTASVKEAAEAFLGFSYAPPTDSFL

[8] = target: T2, Calcium/calmodulin-dependent protein kinase type IV (Homo sapiens, UniProt Q16566); test: Inhibition of CaMK4
T2 sequence (Q16566 whole entry): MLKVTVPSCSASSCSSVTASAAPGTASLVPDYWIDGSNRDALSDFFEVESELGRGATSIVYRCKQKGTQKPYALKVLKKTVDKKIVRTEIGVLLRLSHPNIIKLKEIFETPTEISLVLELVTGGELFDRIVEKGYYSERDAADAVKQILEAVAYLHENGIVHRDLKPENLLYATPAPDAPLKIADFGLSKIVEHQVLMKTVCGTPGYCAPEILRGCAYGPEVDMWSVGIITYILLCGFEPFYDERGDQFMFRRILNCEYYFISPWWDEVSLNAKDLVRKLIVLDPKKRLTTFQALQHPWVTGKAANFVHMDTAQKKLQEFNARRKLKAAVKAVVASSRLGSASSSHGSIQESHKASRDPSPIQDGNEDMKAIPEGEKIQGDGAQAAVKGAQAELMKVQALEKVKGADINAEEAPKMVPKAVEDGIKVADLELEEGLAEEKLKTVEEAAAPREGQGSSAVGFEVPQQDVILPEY
Outline: (§2)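 Recombinant kinases were commercial, or baculovirus-expressed and purified by His-tag or GST affinity. Each was incubated 1 h with biotinylated substrate peptide (2 µM), γ-[33P]-ATP (5 µM) and inhibitor (3-10000 nM, 2% DMSO) in 25 mM Hepes pH 7.5, 10 mM MgCl2, Na3VO4. Reactions were stopped with EDTA/NaCl and read by streptavidin FlashPlate capture. IC50 came from titrations, converted to Ki by Cheng-Prusoff.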

[9] = AUC in iv dosed Sprague-Dawley rat; assay type: ADME, organism-based; settings: plasma
Outline: (§3)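 Sprague-Dawley rats received 5 mg/kg intravenously. Half-life is reported in hours. AUC is total drug exposure after iv dosing, from t = 0 to t = ∞, in µg·h/mL.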

[10] = Oral bioavailability in Sprague-Dawley rat; assay type: ADME, organism-based; settings: in vivo
[11] = Volume of distribution at steady state in iv dosed Sprague-Dawley rat; assay type: ADME, organism-based; settings: in vivo, read-out: Vss
Activated CDC42 kinase 1 = Activated CDC42 kinase 1 (Homo sapiens, UniProt Q07912); test: Inhibition of CDC42; outline: as §2
[12] = Half life in iv dosed Sprague-Dawley rat; assay type: ADME, organism-based; settings: in vivo; outline: as §3
[13] = target: Mitogen-activated protein kinase 10 (Homo sapiens, UniProt P53779); test: Inhibition of JNK3-mediated ATF2 phosphorylation
[14] = AUC in po dosed Sprague-Dawley rat; assay type: ADME, organism-based; settings: plasma; outline: as §1
[15] = Half life in po dosed Sprague-Dawley rat; assay type: ADME, organism-based; settings: in vivo; outline: as §1
[16] = Tmax in po dosed Sprague-Dawley rat; assay type: ADME, organism-based; settings: in vivo

Chain of Mitogen-activated protein kinase 9 (P45984 whole entry): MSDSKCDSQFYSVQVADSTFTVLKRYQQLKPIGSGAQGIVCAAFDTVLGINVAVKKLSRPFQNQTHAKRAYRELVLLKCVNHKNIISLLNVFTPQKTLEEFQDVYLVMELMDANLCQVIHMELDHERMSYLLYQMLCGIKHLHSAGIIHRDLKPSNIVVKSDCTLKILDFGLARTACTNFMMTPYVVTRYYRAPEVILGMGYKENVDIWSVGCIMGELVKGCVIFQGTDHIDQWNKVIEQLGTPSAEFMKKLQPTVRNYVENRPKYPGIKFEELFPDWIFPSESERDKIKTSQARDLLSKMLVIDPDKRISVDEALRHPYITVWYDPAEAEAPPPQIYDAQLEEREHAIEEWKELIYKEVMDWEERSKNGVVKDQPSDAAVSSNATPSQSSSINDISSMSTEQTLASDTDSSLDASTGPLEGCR
Chain of Mitogen-activated protein kinase 8 (P45983 whole entry): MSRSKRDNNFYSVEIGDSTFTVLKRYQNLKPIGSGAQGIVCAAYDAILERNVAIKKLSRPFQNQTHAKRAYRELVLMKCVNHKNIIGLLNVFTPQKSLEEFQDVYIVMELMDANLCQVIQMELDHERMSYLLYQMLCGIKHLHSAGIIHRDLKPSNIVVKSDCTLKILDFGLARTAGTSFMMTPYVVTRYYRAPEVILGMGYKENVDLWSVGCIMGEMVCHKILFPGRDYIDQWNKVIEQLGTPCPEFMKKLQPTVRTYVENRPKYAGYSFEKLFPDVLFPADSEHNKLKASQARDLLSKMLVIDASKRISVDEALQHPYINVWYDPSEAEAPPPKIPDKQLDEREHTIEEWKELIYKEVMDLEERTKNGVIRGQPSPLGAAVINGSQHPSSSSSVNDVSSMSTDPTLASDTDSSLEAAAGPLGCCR
Chain of Activated CDC42 kinase 1 (Q07912 whole entry): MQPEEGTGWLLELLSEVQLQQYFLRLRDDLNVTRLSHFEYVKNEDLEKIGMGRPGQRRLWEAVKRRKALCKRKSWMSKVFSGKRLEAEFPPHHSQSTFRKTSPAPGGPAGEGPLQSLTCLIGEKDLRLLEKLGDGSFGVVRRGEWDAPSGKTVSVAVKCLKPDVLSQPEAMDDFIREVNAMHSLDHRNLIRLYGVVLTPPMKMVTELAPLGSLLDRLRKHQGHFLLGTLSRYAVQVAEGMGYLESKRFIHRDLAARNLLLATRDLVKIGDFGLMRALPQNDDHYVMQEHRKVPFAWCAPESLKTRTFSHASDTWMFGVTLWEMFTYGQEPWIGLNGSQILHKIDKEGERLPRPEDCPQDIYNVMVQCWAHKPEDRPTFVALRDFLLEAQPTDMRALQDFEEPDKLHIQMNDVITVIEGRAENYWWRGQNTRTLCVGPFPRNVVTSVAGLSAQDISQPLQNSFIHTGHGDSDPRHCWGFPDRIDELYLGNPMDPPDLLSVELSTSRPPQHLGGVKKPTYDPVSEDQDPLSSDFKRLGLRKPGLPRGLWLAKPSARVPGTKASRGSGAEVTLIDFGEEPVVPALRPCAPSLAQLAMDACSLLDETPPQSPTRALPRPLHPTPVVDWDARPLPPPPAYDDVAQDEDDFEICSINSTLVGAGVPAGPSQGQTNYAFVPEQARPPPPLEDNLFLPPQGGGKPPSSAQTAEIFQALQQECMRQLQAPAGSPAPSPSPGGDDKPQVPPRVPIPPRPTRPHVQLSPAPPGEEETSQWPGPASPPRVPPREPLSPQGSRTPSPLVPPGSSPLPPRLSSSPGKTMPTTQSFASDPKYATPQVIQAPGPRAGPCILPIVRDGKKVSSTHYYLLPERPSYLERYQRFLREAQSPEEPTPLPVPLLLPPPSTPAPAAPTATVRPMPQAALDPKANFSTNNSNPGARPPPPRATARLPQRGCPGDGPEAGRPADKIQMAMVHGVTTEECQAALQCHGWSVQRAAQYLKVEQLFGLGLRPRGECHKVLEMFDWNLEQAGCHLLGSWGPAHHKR
Chain of Mitogen-activated protein kinase 10 (P53779 whole entry): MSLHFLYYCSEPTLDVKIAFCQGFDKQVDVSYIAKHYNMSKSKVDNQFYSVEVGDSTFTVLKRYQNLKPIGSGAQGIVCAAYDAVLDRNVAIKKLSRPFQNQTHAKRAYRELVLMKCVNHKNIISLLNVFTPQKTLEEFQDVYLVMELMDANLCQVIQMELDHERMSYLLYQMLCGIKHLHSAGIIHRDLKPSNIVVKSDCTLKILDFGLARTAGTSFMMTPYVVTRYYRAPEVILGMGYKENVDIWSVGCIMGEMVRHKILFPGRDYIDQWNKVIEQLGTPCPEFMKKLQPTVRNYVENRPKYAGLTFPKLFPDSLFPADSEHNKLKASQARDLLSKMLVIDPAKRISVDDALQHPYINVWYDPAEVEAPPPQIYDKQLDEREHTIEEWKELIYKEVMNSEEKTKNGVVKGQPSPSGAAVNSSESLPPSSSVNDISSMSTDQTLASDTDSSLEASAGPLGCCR

| SMILES | IC50 [1] | IC50 [2] | other results |
| --- | --- | --- | --- |
| CCCCNCC(=O)Nc1cc(N)c(C#N)c(OCC)n1 | > 10000 nM | 6300 nM | – |
| CCOc1nc(NC(C)=O)cc(C)c1C#N | > 10000 nM | > 10000 nM | – |
| CCNC(=O)Nc1cc(N)c(C#N)c(OCC)n1 | > 10000 nM | > 10000 nM | – |
| CCNc1nc(NC(C)=O)cc(N)c1C#N | > 10000 nM | 2400 nM | – |
| CCCc1nc(NC(C)=O)cc(N)c1C#N | > 10000 nM | > 10000 nM | – |
| COc1nc(NC(C)=O)cc(N)c1C#N | 4500 nM | 2200 nM | – |
| CCOc1nc(NC(=O)Cc2cc(OC)c(S(C)(=O)=O)cc2OC)cc(N)c1C#N | – | – | clearance [4]: 25 mL/min/kg; Cmax [5]: 1360 nM; Vd [6]: 4.7 L/kg; Ki [7]: > 9400 nM; Ki [8]: > 8600 nM; AUC [9]: 3500 ng·h/mL; bioavailability [10]: 31%; Vd [11]: 1.5 L/kg; Ki (Activated CDC42 kinase 1): > 9500 nM; half-life [12]: 2 h; Ki [13]: 72 nM; AUC [14]: 1100 ng·h/mL; half-life [15]: 1.5 h; Tmax [16]: 0.5 h |
| CCCCC(=O)N(C)c1cc(N)c(C#N)c(OCC)n1 | > 10000 nM | > 10000 nM | – |
| CCOc1nc(NCCc2cc(OC)ccc2OC)cc(N)c1C#N | > 10000 nM | > 10000 nM | – |
| COc1ccc(OC)c(CC(=O)Nc2cc(N)c(C#N)cn2)c1 | 5100 nM | 2600 nM | – |
| CC(=O)Nc1cc(N)c(C#N)c(OC(C)C)n1 | 470 nM | 310 nM | – |
| CCOc1nc(NC(=O)C(C)C)cc(N)c1C#N | 8400 nM | 4000 nM | – |
| CCOc1nc(NC(=O)CN(CC)CC)cc(N)c1C#N | 6300 nM | 2700 nM | – |
| CCCCOc1nc(NC(C)=O)cc(N)c1C#N | 4660 nM | 2100 nM | – |
| CCOc1nc(NC(=O)Cc2cc(OC)c(S(C)(=O)=O)cc2OC)cc(N)c1Cl | – | – | clearance [4]: 28.3 mL/min/kg; Cmax [5]: 1420 nM; Vd [6]: 2 L/kg; Ki [7]: > 9400 nM; Ki [8]: > 8600 nM; AUC [9]: 3000 ng·h/mL; bioavailability [10]: 49%; Vd [11]: 1.6 L/kg; Ki (Activated CDC42 kinase 1): > 9500 nM; half-life [12]: 0.8 h; Ki [13]: 61 nM; AUC [14]: 1500 ng·h/mL; half-life [15]: 2.1 h; Tmax [16]: 0.67 h |
| CCOc1cc(NC(C)=O)nc(N)c1C#N | > 10000 nM | > 10000 nM | – |
| CCOc1nc(NC(=O)OC)cc(N)c1C#N | > 10000 nM | > 10000 nM | – |
| CCCCNC(=O)C1CCN(CC(=O)Nc2cc(N)c(C#N)c(OCC)n2)CC1 | 180 nM | 69 nM | EC50 [3]: > 10000 nM |

Further lines, with some results ahead:

| IC50 [1] | IC50 [2] | SMILES | other results |
| --- | --- | --- | --- |
| 270 nM | 110 nM | COCCOc1nc(NC(=O)Cc2cc(OC)ccc2OC)cc(N)c1C#N | EC50 [3]: 1400 nM |
| 790 nM | 420 nM | CCOc1nc(NC(=O)Cc2cccc(C)c2)cc(N)c1C#N | – |
| 310 nM | 210 nM | CCOc1nc(NC(=O)Cc2cccc(OC)c2)cc(N)c1C#N | EC50 [3]: 2500 nM |
| > 10000 nM | 4400 nM | CCOc1nc(NC(=O)Cc2cc(C)ccc2C)cc(N)c1C#N | – |
| 274 nM | 180 nM | CCOc1nc(NC(=O)Cc2ccc(OC)cc2)cc(N)c1C#N | EC50 [3]: 1400 nM |
| 260 nM | 120 nM | CCOc1nc(NC(=O)Cc2ccccc2OC)cc(N)c1C#N | EC50 [3]: 1400 nM |
| 900 nM | 300 nM | CCOc1nc(NC(=O)Cc2cccc(Cl)c2)cc(N)c1C#N | – |
| 770 nM | 570 nM | CCOc1nc(NC(=O)Cc2ccccc2)cc(N)c1C#N | – |
